# ChEMBL document CHEMBL1149257, “Tetrasubstituted imidazole inhibitors of cytokine release: probing substituents in the N-1 position” (J Med Chem, 2004)
# pIC50: −log10 of the molar value.
# Experiments:
# [1] = biological target: Mitogen-activated protein kinase 14 (Homo sapiens, UniProt Q16539); assay: Inhibition of mitogen-activated protein kinase p38 alpha
# [2] = test system: Blood; assay: Inhibition of LPS-induced TNFalpha production in human whole blood; type: functional, tissue-based
# In short: (§1)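 Fresh blood from healthy human donors, preincubated 15 min at 37 °C, 5% CO2, with serially diluted compound in Cremophor EL/ethanol (1:1); 1% Cremophor EL/ethanol as control. Stimulated with LPS 1 μg/mL for 4 h at 37 °C, stopped on ice and centrifuged. TNFα and IL-1β in the supernatant measured by ELISA. IC50 from percent reduction versus control; mean of two independent experiments unless stated.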
# [3] = test system: Blood; assay: Inhibition of LPS-induced IL1 beta production in human whole blood; type: functional, tissue-based; in short: as §1
# [4] = biological target: CYP3A4 (Homo sapiens, UniProt P08684); assay: Inhibition of human liver CYP3A4 at 10 uM; type: ADME
# CYP3A4, sequence (P08684 whole entry, canonical isoform): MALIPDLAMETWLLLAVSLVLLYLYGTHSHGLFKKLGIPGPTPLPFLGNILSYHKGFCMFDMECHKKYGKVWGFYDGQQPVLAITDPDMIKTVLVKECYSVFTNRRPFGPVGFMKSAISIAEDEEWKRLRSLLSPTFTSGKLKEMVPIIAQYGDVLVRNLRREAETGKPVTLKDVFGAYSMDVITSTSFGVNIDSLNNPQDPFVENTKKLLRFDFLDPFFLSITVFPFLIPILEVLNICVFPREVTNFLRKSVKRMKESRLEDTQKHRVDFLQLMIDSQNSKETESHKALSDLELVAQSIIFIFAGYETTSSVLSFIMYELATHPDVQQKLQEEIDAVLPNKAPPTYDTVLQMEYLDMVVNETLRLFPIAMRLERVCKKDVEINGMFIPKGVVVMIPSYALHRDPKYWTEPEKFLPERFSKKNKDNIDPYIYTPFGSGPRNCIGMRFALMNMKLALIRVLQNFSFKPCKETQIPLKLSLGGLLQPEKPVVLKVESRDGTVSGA
# In short: (§2)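 Each isoform tested with the compound at a single concentration of 10 μM in phosphate buffer (pH 7.4) containing 0.1% DMSO; read out as percent inhibition of enzyme activity. Other conditions follow a previously reported protocol.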
# [5] = biological target: CYP2C19 (Homo sapiens, UniProt P33261); assay: Inhibition of human liver CYP2C19 at 10 uM; type: ADME; in short: as §2
# CYP2C19, sequence (P33261 whole entry): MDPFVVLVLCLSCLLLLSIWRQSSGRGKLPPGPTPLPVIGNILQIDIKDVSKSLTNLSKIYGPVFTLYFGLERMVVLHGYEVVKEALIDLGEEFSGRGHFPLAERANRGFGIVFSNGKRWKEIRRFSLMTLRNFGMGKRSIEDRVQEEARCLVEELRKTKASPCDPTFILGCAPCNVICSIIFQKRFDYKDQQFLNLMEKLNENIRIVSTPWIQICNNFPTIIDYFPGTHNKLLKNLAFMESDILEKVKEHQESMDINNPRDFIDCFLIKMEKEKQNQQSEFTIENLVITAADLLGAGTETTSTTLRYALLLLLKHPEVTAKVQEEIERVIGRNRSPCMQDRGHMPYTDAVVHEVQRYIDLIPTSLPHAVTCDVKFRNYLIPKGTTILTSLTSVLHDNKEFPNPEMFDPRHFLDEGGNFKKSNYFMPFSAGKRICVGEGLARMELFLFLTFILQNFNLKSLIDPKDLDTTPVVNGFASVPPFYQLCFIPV
# [6] = biological target: CYP2C9 (Homo sapiens, UniProt P11712); assay: Inhibition of human liver CYP2C9 at 10 uM; type: ADME; in short: as §2
# CYP2C9, sequence (P11712 whole entry): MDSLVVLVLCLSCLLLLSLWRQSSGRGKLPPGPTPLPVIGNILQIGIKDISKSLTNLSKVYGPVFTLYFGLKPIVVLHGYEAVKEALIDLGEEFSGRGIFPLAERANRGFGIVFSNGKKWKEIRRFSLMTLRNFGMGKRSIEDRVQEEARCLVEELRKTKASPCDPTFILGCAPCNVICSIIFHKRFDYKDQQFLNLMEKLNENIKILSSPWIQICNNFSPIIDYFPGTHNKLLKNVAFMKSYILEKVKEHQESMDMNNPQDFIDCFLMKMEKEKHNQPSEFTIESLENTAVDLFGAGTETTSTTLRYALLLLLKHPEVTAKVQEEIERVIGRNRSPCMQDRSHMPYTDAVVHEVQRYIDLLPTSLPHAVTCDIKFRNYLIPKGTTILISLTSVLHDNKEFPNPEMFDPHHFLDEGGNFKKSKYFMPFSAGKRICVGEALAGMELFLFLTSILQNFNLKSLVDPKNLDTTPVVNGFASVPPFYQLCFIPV
# [7] = biological target: CYP2D6 (Homo sapiens, UniProt P10635); assay: Inhibition of human liver CYP2D6 at 10 uM; type: ADME; in short: as §2
# CYP2D6, sequence (P10635 whole entry): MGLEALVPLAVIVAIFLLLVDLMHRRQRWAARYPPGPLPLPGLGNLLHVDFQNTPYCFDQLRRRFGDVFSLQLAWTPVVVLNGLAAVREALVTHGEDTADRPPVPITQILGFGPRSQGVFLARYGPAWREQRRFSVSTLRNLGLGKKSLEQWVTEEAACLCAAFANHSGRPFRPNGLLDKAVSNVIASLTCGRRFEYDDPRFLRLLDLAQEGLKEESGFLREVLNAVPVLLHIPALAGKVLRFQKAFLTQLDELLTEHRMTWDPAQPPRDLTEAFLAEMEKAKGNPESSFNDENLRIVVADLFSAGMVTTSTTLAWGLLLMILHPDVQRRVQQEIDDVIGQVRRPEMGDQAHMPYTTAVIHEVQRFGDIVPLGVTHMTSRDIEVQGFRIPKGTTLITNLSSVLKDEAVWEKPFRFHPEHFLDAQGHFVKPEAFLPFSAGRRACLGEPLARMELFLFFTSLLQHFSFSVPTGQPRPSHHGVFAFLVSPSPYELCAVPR
# [8] = biological target: T1, CYP1A2 (Homo sapiens, UniProt P05177); assay: Inhibition of human liver CYP1A2 at 10 uM; type: ADME; in short: as §2
# T1 sequence (P05177 whole entry): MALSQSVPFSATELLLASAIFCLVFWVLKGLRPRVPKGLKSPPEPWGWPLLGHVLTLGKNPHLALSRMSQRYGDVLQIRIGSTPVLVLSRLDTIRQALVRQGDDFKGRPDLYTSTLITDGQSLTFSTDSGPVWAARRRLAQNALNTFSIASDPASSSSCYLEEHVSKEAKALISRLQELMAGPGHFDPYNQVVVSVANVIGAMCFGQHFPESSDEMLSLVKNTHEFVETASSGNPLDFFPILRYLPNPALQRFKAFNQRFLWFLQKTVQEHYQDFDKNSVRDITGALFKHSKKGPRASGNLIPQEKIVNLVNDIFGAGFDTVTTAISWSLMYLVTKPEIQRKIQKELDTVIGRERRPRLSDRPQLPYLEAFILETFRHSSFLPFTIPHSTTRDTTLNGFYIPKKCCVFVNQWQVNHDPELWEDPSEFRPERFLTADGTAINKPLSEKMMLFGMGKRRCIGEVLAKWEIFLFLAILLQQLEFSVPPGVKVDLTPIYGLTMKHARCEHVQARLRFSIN
# Mitogen-activated protein kinase 14, sequence (Q16539 whole entry): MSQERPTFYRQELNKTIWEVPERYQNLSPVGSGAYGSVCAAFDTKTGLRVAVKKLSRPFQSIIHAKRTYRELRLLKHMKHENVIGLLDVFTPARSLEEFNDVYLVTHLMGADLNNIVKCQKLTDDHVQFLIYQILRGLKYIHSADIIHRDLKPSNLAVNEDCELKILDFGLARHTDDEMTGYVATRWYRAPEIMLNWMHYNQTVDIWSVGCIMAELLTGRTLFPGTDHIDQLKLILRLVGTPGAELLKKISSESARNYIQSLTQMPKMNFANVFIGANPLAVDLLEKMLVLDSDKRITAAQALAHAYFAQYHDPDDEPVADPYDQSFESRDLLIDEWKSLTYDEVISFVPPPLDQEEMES
Compound,pIC50 [1],also measured
COCCCn1c(SCCC(=O)N2CCOCC2)nc(-c2ccc(F)cc2)c1-c1ccnc(NC(C)=O)c1,< 5.00,–
COCCn1c(SCCC(=O)N2CCOCC2)nc(-c2ccc(F)cc2)c1-c1ccnc(NC(C)=O)c1,6.34,–
CC(=O)Nc1cc(-c2c(-c3ccc(F)cc3)nc(SCc3ccc([S+](C)[O-])cc3)n2CCOCCO)ccn1 (stereo not given),< 5.00,–
CSc1nc(-c2ccc(F)cc2)c(-c2ccnc(NC(C)=O)c2)n1CCCO,6.09,pIC50 [2]: 4.69; pIC50 [3]: 4.86
CC(=O)Nc1cc(-c2c(-c3ccc(F)cc3)nc(SCCCC(=O)N3CCOCC3)n2CCO)ccn1,5.70,–
CSc1nc(-c2ccc(F)cc2)c(-c2ccnc(NC(C)=O)c2)n1CCN(C)C,5.62,–
COC(Cn1c(SC)nc(-c2ccc(F)cc2)c1-c1ccnc(NC(C)=O)c1)OC,5.39,–
C=CCOCCn1c(SC)nc(-c2ccc(F)cc2)c1-c1ccnc(NC(C)=O)c1,5.73,pIC50 [2]: < 4.00; pIC50 [3]: 4.31
COCCCn1c(SC)nc(-c2ccc(F)cc2)c1-c1ccnc(NC(C)=O)c1,6.69,pIC50 [2]: 4.75; pIC50 [3]: 4.74
COCCCn1c(SCc2ccc([S+](C)[O-])cc2)nc(-c2ccc(F)cc2)c1-c1ccnc(NC(C)=O)c1 (stereo not given),5.88,–
CSc1nc(-c2ccc(F)cc2)c(-c2ccnc(NC(C)=O)c2)n1CCN1CCOCC1,5.69,pIC50 [2]: < 5.00; pIC50 [3]: < 5.00
CSc1nc(-c2ccc(F)cc2)c(-c2ccnc(NC(C)=O)c2)n1CCNC(C)=O,5.14,–
COCCn1c(SC)nc(-c2ccc(F)cc2)c1-c1ccnc(NC(C)=O)c1,6.66,inhibition at 10 µM [4]: 62%; pIC50 [2]: 4.48; inhibition at 10 µM [5]: 70.5%; inhibition at 10 µM [6]: 23.5%; inhibition at 10 µM [7]: 3.5%; inhibition at 10 µM [8]: 0%; pIC50 [3]: 4.52
COCCn1c(SCc2ccc([S+](C)[O-])cc2)nc(-c2ccc(F)cc2)c1-c1ccnc(NC(C)=O)c1 (stereo not given),6.82,–
CC(=O)Nc1cc(-c2c(-c3ccc(F)cc3)nc(SCc3ccc([S+](C)[O-])cc3)n2CCN2CCCCC2)ccn1 (stereo not given),5.35,–
CSc1nc(-c2ccc(F)cc2)c(-c2ccnc(NC(C)=O)c2)n1CCN1CCCCC1,5.87,inhibition at 10 µM [4]: 97%; pIC50 [2]: < 5.00; inhibition at 10 µM [5]: 41%; inhibition at 10 µM [6]: 5%; inhibition at 10 µM [7]: 77.5%; inhibition at 10 µM [8]: 12%; pIC50 [3]: < 5.00
CC(=O)NCCn1c(SCc2ccc([S+](C)[O-])cc2)nc(-c2ccc(F)cc2)c1-c1ccnc(NC(C)=O)c1 (stereo not given),< 5.00,–
CSCCn1c(SC)nc(-c2ccc(F)cc2)c1-c1ccnc(NC(C)=O)c1,6.37,pIC50 [2]: 4.35; pIC50 [3]: 4.44

Compound,pIC50 [1],also measured
CSCCn1c(SCc2ccc([S+](C)[O-])cc2)nc(-c2ccc(F)cc2)c1-c1ccnc(NC(C)=O)c1 (stereo not given),5.62,–
CC(=O)Nc1cc(-c2c(-c3ccc(F)cc3)nc(SCCC(=O)N3CCOCC3)n2CCCO)ccn1,5.02,–
C#CCOCCn1c(SC)nc(-c2ccc(F)cc2)c1-c1ccnc(NC(C)=O)c1,6.18,pIC50 [2]: 4.40; pIC50 [3]: 4.86
CC(=O)Nc1cc(-c2c(-c3ccc(F)cc3)nc(SCc3ccc([S+](C)[O-])cc3)n2CCCN2CCOCC2)ccn1 (stereo not given),< 5.00,–
C=CCOCCn1c(SCc2ccc([S+](C)[O-])cc2)nc(-c2ccc(F)cc2)c1-c1ccnc(NC(C)=O)c1 (stereo not given),< 5.00,–
CCOC(=O)N1CCC(n2c(SC)nc(-c3ccc(F)cc3)c2-c2ccnc(NC(C)=O)c2)CC1,< 5.00,–
CC(=O)Nc1cc(-c2c(-c3ccc(F)cc3)nc(SCCC(=O)N3CCOCC3)n2CCO)ccn1,5.60,–
CSc1nc(-c2ccc(F)cc2)c(-c2ccnc(NC(C)=O)c2)n1CCOCCO,5.07,inhibition at 10 µM [4]: 38%; pIC50 [2]: < 4.00; inhibition at 10 µM [5]: 19%; inhibition at 10 µM [6]: 18.5%; inhibition at 10 µM [7]: 0%; inhibition at 10 µM [8]: 0%; pIC50 [3]: < 4.00
CSc1nc(-c2ccc(F)cc2)c(-c2ccnc(NC(C)=O)c2)n1CC(C)O (stereo not given),5.06,–
CSc1nc(-c2ccc(F)cc2)c(-c2ccnc(NC(C)=O)c2)n1CCCN1CCOCC1,5.20,–
CC(=O)Nc1cc(-c2c(-c3ccc(F)cc3)nc(SCc3ccc([S+](C)[O-])cc3)n2CCO)ccn1 (stereo not given),5.65,–
CC(=O)Nc1cc(-c2c(-c3ccc(F)cc3)nc(SCc3ccc([S+](C)[O-])cc3)n2C2CC(C)(C)NC(C)(C)C2)ccn1 (stereo not given),< 5.00,–
C#CCOCCn1c(SCc2ccc([S+](C)[O-])cc2)nc(-c2ccc(F)cc2)c1-c1ccnc(NC(C)=O)c1 (stereo not given),5.30,–
CC(=O)Nc1cc(-c2c(-c3ccc(F)cc3)nc(SCc3ccc([S+](C)[O-])cc3)n2CC(C)O)ccn1 (stereo not given),< 5.00,–
CSc1nc(-c2ccc(F)cc2)c(-c2ccnc(NC(C)=O)c2)n1CC1COC(C)(C)O1 (stereo not given),5.43,–
CC(=O)Nc1cc(-c2c(-c3ccc(F)cc3)nc(SCc3ccc([S+](C)[O-])cc3)n2C)ccn1 (stereo not given),5.23,–
CSc1nc(-c2ccc(F)cc2)c(-c2ccnc(NC(C)=O)c2)n1CCO,6.40,pIC50 [2]: 4.45; pIC50 [3]: 4.48
